Laboratory results taken from ChEMBL document CHEMBL3217698, “Syntheses and biological evaluation of new cephalosporin-oxazolidinone conjugates” (2010).

What was measured:
[1] = tested on: Pseudomonas aeruginosa; assay: Antimicrobial activity against Pseudomonas aeruginosa K799/61 assessed as inhibition zone at 37 degC for 24 hrs by agar diffusion method; format: functional
How it was run: (§1)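 Each solution at 2.0 mM in DMSO:MeOH (1:9), 50 μL filled into 9 mm agar wells (Standard I Nutrient or Mueller Hinton II Agar). Incubation at 37 °C for 24 h. Inhibition zone diameter measured in mm; a partially clear zone or colonies inside the zone noted as p.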

[2] = tested on: Staphylococcus aureus; assay: Antimicrobial activity against methicillin-resistant Staphylococcus aureus 134/93 assessed as inhibition zone at 37 degC for 24 hrs by agar diffusion method; format: functional
How it was run: (§2)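 Agar well diffusion. Each 9 mm well in nutrient or Mueller Hinton II agar received 50 μL of a 2.0 mM solution in DMSO:MeOH (1:9). Plates were incubated at 37 °C for 24 h. The inhibition zone diameter was read in mm, including the 9 mm well. A "p" marks a partially clear zone or colonies inside the zone.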

[3] = tested on: Pseudomonas aeruginosa; assay: Antimicrobial activity against Pseudomonas aeruginosa K799/WT assessed as faint inhibition zone at 37 degC for 24 hrs by agar diffusion method; format: functional; how it was run: as §1
[4] = tested on: Staphylococcus aureus; assay: Antimicrobial activity against Staphylococcus aureus SG511 assessed as inhibition zone at 37 degC for 24 hrs by agar diffusion method; format: functional
How it was run: (§3)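 Well diffusion: 50 μL of a 1.0 mM solution in DMSO:MeOH (1:9) filled into 9 mm wells cut in Standard I Nutrient Agar or Mueller Hinton II Agar. Plates incubated at 37 °C for 24 h, then growth inhibition zone read in mm. Partially clear zones, or colonies within the zone, recorded as p.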

[5] = tested on: Staphylococcus aureus; assay: Antimicrobial activity against Staphylococcus aureus Efs1 assessed as inhibition zone at 37 degC for 24 hrs by agar diffusion method; format: functional; how it was run: as §1
[6] = tested on: Escherichia coli; assay: Antimicrobial activity against Escherichia coli SG458 assessed as partially clear inhibition zone at 37 degC for 24 hrs by agar diffusion method; format: functional
How it was run: (§4)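 Agar well diffusion. Each 9 mm well in nutrient or Mueller Hinton II agar received 50 μL of a 1.0 mM solution in DMSO:MeOH (1:9). Plates were incubated at 37 °C for 24 h. The inhibition zone diameter was read in mm, including the well. A "p" marks a partially clear zone or colonies inside the zone.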

[7] = tested on: Staphylococcus aureus; assay: Antimicrobial activity against Staphylococcus aureus Efs4 assessed as inhibition zone at 37 degC for 24 hrs by agar diffusion method; format: functional; how it was run: as §1
[8] = tested on: Staphylococcus aureus; assay: Antimicrobial activity against Staphylococcus aureus Efs1 assessed as partially clear inhibition zone at 37 degC for 24 hrs by agar diffusion method; format: functional; how it was run: as §2
[9] = tested on: Enterococcus faecalis; assay: Antimicrobial activity against vancomycin-resistant Enterococcus faecalis 1528 assessed as inhibition zone at 37 degC for 24 hrs by agar diffusion method; format: functional; how it was run: as §2
[10] = tested on: Bacillus subtilis; assay: Antimicrobial activity against Bacillus subtilis ATCC 6633 assessed as inhibition zone at 37 degC for 24 hrs by agar diffusion method; format: functional; how it was run: as §3
[11] = tested on: Pseudomonas aeruginosa; assay: Antimicrobial activity against Pseudomonas aeruginosa K799/61 assessed as faint inhibition zone at 37 degC for 24 hrs by agar diffusion method; format: functional; how it was run: as §2
[12] = tested on: Mycolicibacterium vaccae; assay: Antimicrobial activity against Mycobacterium vaccae IMET assessed as inhibition zone at 37 degC for 24 hrs by agar diffusion method; format: functional; how it was run: as §3
[13] = tested on: Micrococcus luteus; assay: Antimicrobial activity against Micrococcus luteus ATCC 10240 assessed as unclear inhibition zone at 37 degC for 24 hrs by agar diffusion method; format: functional; how it was run: as §4
[14] = tested on: Pseudomonas aeruginosa; assay: Antimicrobial activity against Pseudomonas aeruginosa K799/WT assessed as partially clear inhibition zone at 37 degC for 24 hrs by agar diffusion method; format: functional; how it was run: as §2
[15] = tested on: Micrococcus luteus; assay: Antimicrobial activity against Micrococcus luteus ATCC 10240 assessed as inhibition zone at 37 degC for 24 hrs by agar diffusion method; format: functional; how it was run: as §3
[16] = tested on: Staphylococcus aureus; assay: Antimicrobial activity against Staphylococcus aureus Efs4 assessed as partially clear inhibition zone at 37 degC for 24 hrs by agar diffusion method; format: functional; how it was run: as §2
[17] = tested on: Bacillus subtilis; assay: Antimicrobial activity against Bacillus subtilis ATCC 6633 assessed as partially clear inhibition zone at 37 degC for 24 hrs by agar diffusion method; format: functional; how it was run: as §3
[18] = tested on: Micrococcus luteus; assay: Antimicrobial activity against Micrococcus luteus ATCC 10240 assessed as partially clear inhibition zone at 37 degC for 24 hrs by agar diffusion method; format: functional; how it was run: as §4
[19] = tested on: Pseudomonas aeruginosa; assay: Antimicrobial activity against Pseudomonas aeruginosa K799/61 assessed as partially clear inhibition zone at 37 degC for 24 hrs by agar diffusion method; format: functional; how it was run: as §2
[20] = tested on: Escherichia coli; assay: Antimicrobial activity against Escherichia coli SG458 assessed as inhibition zone at 37 degC for 24 hrs by agar diffusion method; format: functional; how it was run: as §3
[21] = tested on: Enterococcus faecalis; assay: microbe, parasite or virus in culture; conditions: Enterococcus faecalis, 1528, 24 h, read-out: IZ
[22] = tested on: Micrococcus luteus; assay: Antimicrobial activity against Micrococcus luteus ATCC 10240 assessed as inhibition zone at 5 ug/ml at 37 degC for 24 hrs by agar diffusion method; format: functional; conditions: ATCC 10240, 24 h, read-out: IZ
How it was run: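 Agar well diffusion with the control antibiotic dissolved in water at 5 μg/mL. 50 μL was placed in each 9 mm well in nutrient or Mueller Hinton II agar. Plates were incubated at 37 °C for 24 h, and the inhibition zone diameter was read in mm, including the well.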

[23] = tested on: Bacillus subtilis; assay: microbe, parasite or virus in culture; conditions: ATCC 6633, 24 h, read-out: IZ
[24] = tested on: Staphylococcus aureus; assay: Antimicrobial activity against Staphylococcus aureus Efs1 assessed as inhibition zone at 5 ug/ml at 37 degC for 24 hrs by agar diffusion method; conditions: Efs1, 24 h, read-out: IZ
[25] = tested on: Pseudomonas aeruginosa; assay: Antimicrobial activity against Pseudomonas aeruginosa K799/61 assessed as inhibition zone at 5 ug/ml at 37 degC for 24 hrs by agar diffusion method; conditions: K799/61, 24 h, read-out: IZ
[26] = tested on: Staphylococcus aureus; assay: microbe, parasite or virus in culture; conditions: 134/93, 24 h, read-out: IZ
[27] = tested on: Mycolicibacterium vaccae; assay: Antimicrobial activity against Mycobacterium vaccae IMET assessed as inhibition zone at 5 ug/ml at 37 degC for 24 hrs by agar diffusion method; format: functional; conditions: read-out: IZ
How it was run: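 Ciprofloxacin dissolved in water at 5 μg/mL and filled into 9 mm wells in nutrient or Mueller Hinton II agar. Plates held at 37 °C for 24 h, after which the growth inhibition zone was read in mm.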

[28] = tested on: Pseudomonas aeruginosa; assay: Antimicrobial activity against Pseudomonas aeruginosa K799/WT assessed as inhibition zone at 5 ug/ml at 37 degC for 24 hrs by agar diffusion method; conditions: read-out: IZ
[29] = tested on: Staphylococcus aureus; assay: Antimicrobial activity against Staphylococcus aureus Efs4 assessed as inhibition zone at 5 ug/ml at 37 degC for 24 hrs by agar diffusion method; conditions: Efs4, 24 h, read-out: IZ
[30] = tested on: Escherichia coli; assay: Antimicrobial activity against Escherichia coli SG458 assessed as inhibition zone at 5 ug/ml at 37 degC for 24 hrs by agar diffusion method; conditions: SG458, 24 h, read-out: IZ
[31] = tested on: Staphylococcus aureus; assay: Antimicrobial activity against Staphylococcus aureus SG511 assessed as inhibition zone at 5 ug/ml at 37 degC for 24 hrs by agar diffusion method; conditions: SG511, 24 h, read-out: IZ
[32] = tested on: Pseudomonas aeruginosa; assay: Antimicrobial activity against Pseudomonas aeruginosa K799/WT assessed as inhibition zone at 37 degC for 24 hrs by agar diffusion method; format: functional; how it was run: as §1

| Structure (SMILES) | inhibition zone (IZ) [1] [mm] | inhibition zone (IZ) [2] [mm] | inhibition zone (IZ) [3] [mm] | inhibition zone (IZ) [4] [mm] | inhibition zone (IZ) [5] [mm] | inhibition zone (IZ) [6] [mm] | inhibition zone (IZ) [7] [mm] | inhibition zone (IZ) [9] [mm] | inhibition zone (IZ) [10] [mm] | inhibition zone (IZ) [11] [mm] | inhibition zone (IZ) [12] [mm] | inhibition zone (IZ) [13] [mm] | inhibition zone (IZ) [15] [mm] | inhibition zone (IZ) [16] [mm] | inhibition zone (IZ) [17] [mm] | inhibition zone (IZ) [20] [mm] | further results |
| --- | --- | --- | --- | --- | --- | --- | --- | --- | --- | --- | --- | --- | --- | --- | --- | --- | --- |
| CC(=O)NC[C@H]1CN(c2ccc(N3CCNCC3)c(F)c2)C(=O)O1 | 20 | 25 | 18 | 18 | 31 | 14 | 14 | 25 | 26 | 30 | 35 | 30 | 23 | 18 |  |  | inhibition zone (IZ) [8]: 35 mm; inhibition zone (IZ) [14]: 11 mm |
| CC(=O)OC[C@H]1CN(c2ccc(N3CCNCC3)c(F)c2)C(=O)O1 | 16 | 29 | 15 | 21 | 31 | 13 | 19 | 25 | 24 | 26 | 42 | 40 |  | 23 | 26 |  | inhibition zone (IZ) [18]: 31 mm |
| CC(=O)OC[C@H]1CN(c2ccc(N3CCN(C(=O)OCC4=C(C(=O)O)N5C(=O)[C@@H](NC(=O)Cc6ccccc6)[C@H]5SC4)CC3)c(F)c2)C(=O)O1 | 22 | 27 | 17 | 36 | 40 |  | 31 | 26 | 43 |  | 44 |  | 42 |  | 47 | 33 | inhibition zone (IZ) [19]: 31 mm |
| CC(=O)NC[C@H]1CN(c2ccc(N3CCN(C(=O)OCC4=C(C(=O)O)N5C(=O)[C@@H](NC(=O)Cc6ccccc6)[C@H]5SC4)CC3)c(F)c2)C(=O)O1 | 24 | 17 | 20 | 34 | 40 |  | 30 | 23 | 42 | 33 | 30 |  | 38 |  | 45 | 33 | inhibition zone (IZ) [18]: 42 mm; inhibition zone (IZ) [14]: 15 mm |
| CC(=O)OCC1=C(C(=O)O)N2C(=O)[C@@H](NC(=O)Cc3ccccc3)[C@H]2SC1 [CEFALORAM] | 23 | 13 | 11 | 39 | 43 |  | 35 | 23 | 46 |  | 0 | 44 | 38 |  | 52 | 35 |  |
| O=C(O)c1cn(C2CC2)c2cc(N3CCNCC3)c(F)cc2c1=O [CIPROFLOXACIN] |  |  |  |  |  |  |  |  |  |  |  |  |  |  |  |  | zone of inhibition at 5 µg/mL [21]: 15 mm; zone of inhibition at 5 µg/mL [22]: 0 mm; zone of inhibition at 5 µg/mL [23]: 31 mm; zone of inhibition at 5 µg/mL [24]: 0 mm; zone of inhibition at 5 µg/mL [25]: 35 mm; zone of inhibition at 5 µg/mL [26]: 0 mm; zone of inhibition at 5 µg/mL [27]: 23 mm; zone of inhibition at 5 µg/mL [28]: 29 mm; zone of inhibition at 5 µg/mL [29]: 0 mm; zone of inhibition at 5 µg/mL [30]: 34 mm; zone of inhibition at 5 µg/mL [31]: 18 mm |
| CC(=O)NC[C@H]1CN(c2ccc(N3CCOCC3)c(F)c2)C(=O)O1 [LINEZOLID] |  | 42 |  | 35 | 34 | 28 | 35 | 34 | 33 |  | 52 | 45 | 38 | 39 | 37 | 23 | inhibition zone (IZ) [19]: 10 mm; inhibition zone (IZ) [32]: 0 mm; inhibition zone (IZ) [8]: 39 mm |
